In ChEMBL document CHEMBL1155744, “Cytotoxic dolabellane diterpenes from the Formosan soft coral Clavularia inflata” (2001):
≈ marks a conversion by molar mass, not a printed value.

Assays:
Format in all cases: functional
Conditions in all cases: read-out: ED50 (the source's name)
A549 = assay: Cytotoxicity against human A549 cells
Method in brief: (§1)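 Cell lines were obtained from the American Type Culture Collection. Cytotoxicity was tested in vitro, and values are reported as ED50 in µg/mL.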

HT-29 = assay: Cytotoxicity against human HT-29 cells; method in brief: as §1
P388 = assay: Cytotoxicity against mouse P388 cells
Method in brief: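 Mouse lymphocytic leukemia P-388 cells were supplied by the Pezzuto laboratory at the University of Illinois at Chicago. Cytotoxicity was tested in vitro, and values are reported as ED50 in µg/mL.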

| SMILES | EC50 (A549) [µg/mL] | EC50 (HT-29) [µg/mL] | EC50 (P388) [µg/mL] |
| --- | --- | --- | --- |
| C=C1CC/C=C(\C)CCC2=C(C(C)C)C(=O)C[C@@]2(C)CC1=O | > 50 | > 50 | 3.89 (≈ 12.9 µM) |
| C=C1CC/C=C(\C)CCC2=C(C(C)C)C(=O)C[C@@]2(C)C[C@H]1O (relative stereo) | 8.1 (≈ 26.8 µM) | 9.19 (≈ 30.4 µM) | 3.82 (≈ 12.6 µM) |
| C=C1CC[C@H]2O[C@@]2(C)C/C=C2/[C@@H](C(C)C)C(=O)C[C@]2(C)CC1=O (relative stereo) | 8.56 (≈ 27.1 µM) | 7.84 (≈ 24.8 µM) | 2.48 (≈ 7.84 µM) |
| C=C1CC[C@@H](OO)C(=C)CCC2=C(C(C)C)C(=O)C[C@@]2(C)CC1=O (relative stereo) | 0.57 (≈ 1.71 µM) | 0.31 (≈ 0.932 µM) | 0.052 (≈ 0.156 µM) |
| C=C1CC/C=C(\C)C/C=C2/[C@@H](C(C)C)C(=O)C[C@]2(C)CC1=O (relative stereo) | > 50 | 27.3 (≈ 90.9 µM) | 2.6 (≈ 8.65 µM) |
| C=C1CC/C=C(\C)C[C@H]2O[C@@]23[C@@H](C(C)C)C(=O)C[C@]3(C)CC1=O (relative stereo) | 7.74 (≈ 24.5 µM) | 6.39 (≈ 20.2 µM) | 3.83 (≈ 12.1 µM) |
